Source: PubChem BioAssay (several laboratories)
Platelet DG rel = modulates dense granule release in human platelets. AID 1663. human platelet-rich plasma, SFLLRN dense granule ATP release, luminescence. inhibition, %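 (compounds screened at 7.5 µM in platelet-rich plasma)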. 0.22% of 300,000 active;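 active = mean replicate score, as percent of positive control, at or above 50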
SENP6 block = SENP6 protease inhibition; Q9GZR1; Recombinant SENP6 catalytic domain, aminoluciferin luminescence; inhibition, % at 10 µM; 1.8% of 330,000 active;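 active = inhibition above about 50% at the single tested dose, limit read from the data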;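 note: plate controls were DMSO wells with enzyme for no effect and DMSO wells lacking enzyme for full effect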
Target sequence (Q9GZR1 628-1112 limits assumed): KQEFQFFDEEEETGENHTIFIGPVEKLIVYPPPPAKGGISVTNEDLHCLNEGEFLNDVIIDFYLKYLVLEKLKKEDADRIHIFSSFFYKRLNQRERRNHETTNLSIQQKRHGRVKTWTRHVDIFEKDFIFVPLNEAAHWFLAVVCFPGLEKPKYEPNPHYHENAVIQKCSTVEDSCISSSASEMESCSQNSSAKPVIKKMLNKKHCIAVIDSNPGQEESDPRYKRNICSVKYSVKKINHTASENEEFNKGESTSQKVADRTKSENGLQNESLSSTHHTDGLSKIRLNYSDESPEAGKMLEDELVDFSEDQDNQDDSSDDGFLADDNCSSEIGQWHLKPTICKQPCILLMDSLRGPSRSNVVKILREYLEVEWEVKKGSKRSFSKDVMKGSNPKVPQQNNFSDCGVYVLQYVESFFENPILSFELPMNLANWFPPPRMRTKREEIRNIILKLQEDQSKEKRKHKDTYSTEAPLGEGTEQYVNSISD
SENP8 block-1 = SENP8 (human) protease inhibition. recombinant SENP8, Nedd8 substrate fluorescence. inhibition, % at 20 µM. 0.64% of 360,000 active. AID 602440; in the data active = inhibition mostly above about 40%, no sharp cut-off; inactive = mostly below about 27%
SENP7 inh = inhibitors of human SENP7 protease. Q9BQF6. recombinant SENP7, Z-RLRGG-aminoluciferin luminescence, 40 min. inhibition, % at 5 µM. 1.5% of 330,000 active. AID 434973;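 active = inhibition above about 50% at the single test dose, limit read from the data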;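 note: plate controls were DMSO with enzyme for no effect and no enzyme buffer wells for full effect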
SENP8 block-2 = blocks the human protease SENP8 | Q96LD8 | purified SENP8, Z-RLRGG-aminoluciferin cleavage, luminescence | inhibition, % at 10 µM | 1.2% of 330,000 active | AID 2540; in the data active = inhibition above about 50%
SENP1 FRET inh = SENP1 (human) catalytic domain inhibition. recombinant SENP1 catalytic domain, CyPet-SUMO1-YPet FRET cleavage. inhibition, % at 10 µM. AID 624204. 0.21% of 360,000 active. Q9P0U3;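 active = inhibition at least 30% at 10 µM, raw YFP signal under a set limit, fluorescence ratio 0.5 to 1.5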;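 note: 0% = enzyme with DMSO and 100% = no enzyme wells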
Target sequence (Q9P0U3 419-644 limits assumed): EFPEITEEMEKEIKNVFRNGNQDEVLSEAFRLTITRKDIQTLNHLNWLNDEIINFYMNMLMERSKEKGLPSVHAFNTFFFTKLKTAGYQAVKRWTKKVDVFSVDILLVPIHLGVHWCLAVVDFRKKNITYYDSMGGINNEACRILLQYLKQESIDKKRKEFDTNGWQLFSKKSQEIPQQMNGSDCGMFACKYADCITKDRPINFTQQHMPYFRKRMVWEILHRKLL
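Assay system: hSENP1 catalytic domain, recombinant. Amount: SENP1 enzyme, 20 pM final. Schedule: 50 min reaction, RT, dark. Technique: FRET, CFP and YFP emission. Control set: no-enzyme wells low, DMSO-plus-enzyme wells high control.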
SENP8 confirm = human SENP8 inhibition, confirmed. inhibition, % at 12.5 µM. shares compounds with SENP7 inh. 40% of 6,200 active. Recombinant SENP8, Z-RLRGG-aminoluciferin luminescence, 60 min;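 active = mean inhibition across replicates above about 50%, limit read from the data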
SENP6 conf = human SENP6 inhibition, confirmed | shares compounds with SENP7 inh | recombinant SENP6, Z-RLRGG-aminoluciferin luminescence | inhibition, % at 12.5 µM | 58% of 6,200 active | AID 488915
SENP7 confirm = human SENP7 inhibition, confirmed; shares compounds with SENP7 inh; recombinant SENP7, Z-RLRGG-aminoluciferin luminescence, 40 min; inhibition, % at 12.5 µM; 69% of 6,200 active
Casp3 select = inhibits human caspase-3 in SENP selectivity test | shares compounds with SENP7 inh | purified caspase-3, Z-DEVD-aminoluciferin luminescence, 60 min | inhibition, % at 12.5 µM | 60% of 6,200 active | AID 488918;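 active = mean inhibition above about 50%, limit read from the data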;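 note: plate controls were enzyme with DMSO for no effect and wells without caspase-3 for full effect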
SENP luc ctr = luminescence interference (SENP counter-screen); shares compounds with SENP7 inh; Pre-incubated SENP8/Z-RLRGG-aminoluciferin, luciferase luminescence interference; inhibition, % at 12.5 µM; 39% of 6,200 active; AID 488919;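 active = mean inhibition above about 50% when retested at one dose, limit read from the data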;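 note: plate controls were DMSO wells with completed reaction for no effect and substrate without enzyme for full effect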
An asterisk follows results filed as active. Compounds with a hit are over-represented: about 2.6% of the library has one in this group of screens.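 Rule for the calls, unless noted: active = mean inhibition above about 50% in the one-dose retest (limit read from the data); inactive = the rest.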

Results for Cc1ccc(C(=O)Nc2ccc(N3CCCCC3)cc2)cc1 ?
SENP6 block: -6.7; SENP8 block-1: 12.3; SENP7 inh: -9.2; SENP8 block-2: -19.3; SENP1 FRET inh: -2.1

Results for Cc1cccc(NC(=O)c2ccco2)c1C ?
Platelet DG rel: 6.6; SENP6 block: -8.1; SENP8 block-1: 11.9; SENP7 inh: 9.9; SENP8 block-2: -7.5; SENP1 FRET inh: 0.5

How did CCOc1ccc(S(=O)(=O)N/N=C\c2ccc3c(c2)OCO3)cc1 do in these assays?
Platelet DG rel: 6.8; SENP6 block: 0.7; SENP8 block-1: 6.6; SENP7 inh: 2.7; SENP8 block-2: -0.4; SENP1 FRET inh: 1.0

How did O=C(NC1(O)C(=O)c2ccccc2C1=O)c1c(Cl)cccc1Cl do in these assays?
Platelet DG rel: -2.6; SENP6 block: 64.6*; SENP8 block-1: 97.3*; SENP7 inh: 60.3*; SENP8 block-2: 63.7*; SENP1 FRET inh: 2.6; SENP8 confirm: 67.1*; SENP6 conf: 85.9*; SENP7 confirm: 75.1*; Casp3 select: 9.0; SENP luc ctr: 5.8

What do the screens show for `CN=c1scc(C)n1/N=C/c1ccc(O)c(O)c1O`?
Platelet DG rel: 16.2; SENP6 block: 25.8; SENP8 block-1: 14.3; SENP7 inh: -7.7; SENP8 block-2: -9.7; SENP1 FRET inh: -0.8

How did CN=C1S/C(=C\c2cccc(Cl)c2Cl)C(=O)N1C do in these assays?
Platelet DG rel: 6.4; SENP6 block: 76.8*; SENP7 inh: 48.8; SENP8 block-2: 67.0*; SENP8 confirm: -9.5; SENP6 conf: 41.0; SENP7 confirm: 38.3; Casp3 select: 17.0; SENP luc ctr: 11.1

Results for CCOC(=O)N1CCN(C(=O)CCN2C(=O)/C(=C\c3ccccc3OC)SC2=S)CC1 ?
Platelet DG rel: 14.6; SENP6 block: -12.2; SENP8 block-1: 22.0; SENP7 inh: 7.1; SENP8 block-2: -11.3; SENP1 FRET inh: -8.6

What do the screens show for `N#CCOc1ccccc1/C=C/c1nc2ccccc2c(=O)[nH]1`?
Platelet DG rel: 3.6; SENP6 block: -9.6; SENP8 block-1: -62.3; SENP7 inh: 2.4; SENP8 block-2: -7.8; SENP1 FRET inh: -1.1

What do the screens show for `O=C(NCc1ccc(F)cc1)C(c1ccccc1)N(C(=O)c1csnn1)C1CCCC1` (stereo not given)?
Platelet DG rel: 2.3; SENP6 block: -12.7; SENP8 block-1: 6.3; SENP7 inh: 5.1; SENP8 block-2: 0.7; SENP1 FRET inh: 0.9

How did CC(/C=N/n1c(C2CCCCC2)n[nH]c1=S)=C\c1ccccc1 do in these assays?
Platelet DG rel: 1.2; SENP6 block: -1.3; SENP8 block-1: 19.8; SENP7 inh: 8.2; SENP8 block-2: 4.1; SENP1 FRET inh: 2.5

How did CC(=O)c1ccc(NC(=O)c2ccc3snnc3c2)cc1 do in these assays?
Platelet DG rel: -1.8; SENP6 block: -4.8; SENP8 block-1: 4.9; SENP7 inh: 2.7; SENP8 block-2: 0.5; SENP1 FRET inh: -0.8

Results for Cc1c(NC(=O)c2cc3c(s2)CCCC3)c(=O)n(-c2ccccc2)n1C ?
Platelet DG rel: 0.8; SENP6 block: 17.0; SENP8 block-1: 9.9; SENP7 inh: 2.3; SENP8 block-2: 61.2*; SENP1 FRET inh: 1.2; SENP8 confirm: 11.0; SENP6 conf: 9.4; SENP7 confirm: 7.8; Casp3 select: 3.8; SENP luc ctr: 4.0

How did CN(C)c1ccc(N=Nc2ccccc2Br)cc1 do in these assays?
Platelet DG rel: 1.8; SENP6 block: 95.6*; SENP8 block-1: 35.1; SENP7 inh: 98.8*; SENP8 block-2: 92.9*; SENP1 FRET inh: 0.5; SENP8 confirm: 86.9*; SENP6 conf: 94.2*; SENP7 confirm: 91.4*; Casp3 select: 89.9*; SENP luc ctr: 56.7*

What do the screens show for `CCN(CC)S(=O)(=O)c1ccc(N=Nc2c(C)[nH]n(C(N)=S)c2=O)cc1`?
Platelet DG rel: 15.7; SENP6 block: 54.3*; SENP8 block-1: 36.0; SENP7 inh: 17.9; SENP8 block-2: 17.3; SENP1 FRET inh: 3.3; SENP8 confirm: 41.2; SENP6 conf: 37.4; SENP7 confirm: 72.5*; Casp3 select: 56.5*; SENP luc ctr: 18.1

How did Cc1c(NC(=O)c2ccccc2N)cccc1C(=O)O do in these assays?
Platelet DG rel: -1.9; SENP6 block: 56.0*; SENP8 block-1: -99.8; SENP7 inh: 70.7*; SENP8 block-2: 46.4; SENP1 FRET inh: 2.6; SENP8 confirm: 73.6*; SENP6 conf: 67.5*; SENP7 confirm: 89.0*; Casp3 select: 24.6; SENP luc ctr: 38.8

How did COCCCNC(=O)c1ccc(Cn2c(=O)c3ccccc3n(CC(=O)NCc3ccco3)c2=O)cc1 do in these assays?
Platelet DG rel: 4.1; SENP6 block: -7.6; SENP8 block-1: 21.0; SENP7 inh: 5.5; SENP8 block-2: 5.2; SENP1 FRET inh: 0.9

How did C=C(C)C(O)CC/C(C)=C/Cc1c(O)ccc(C(=O)/C=C/c2ccc(O)cc2)c1O (stereo not given) do in these assays?
SENP6 block: 87.8*; SENP8 block-1: 36.0; SENP7 inh: 64.8*; SENP8 block-2: 89.5*; SENP1 FRET inh: 7.7; SENP8 confirm: 96.6*; SENP6 conf: 96.0*; SENP7 confirm: 98.6*; Casp3 select: 37.4; SENP luc ctr: 39.2

What do the screens show for `O=C(Nc1nc2ccsc2c(=O)s1)c1ccco1`?
Platelet DG rel: 28.3; SENP6 block: 71.7*; SENP8 block-1: -85.5; SENP7 inh: 77.3*; SENP8 block-2: 52.6*; SENP1 FRET inh: -33.9; SENP8 confirm: 79.3*; SENP6 conf: 71.9*; SENP7 confirm: 94.3*; Casp3 select: 46.5; SENP luc ctr: 77.2*

What do the screens show for `Cc1cc(C)cc(OCC(=O)N(Cc2cccs2)C2CCS(=O)(=O)C2)c1` (stereo not given)?
Platelet DG rel: 1.9; SENP6 block: 0.1; SENP8 block-1: 5.9; SENP7 inh: 5.9; SENP8 block-2: -2.0; SENP1 FRET inh: 0.7

What do the screens show for `Cc1ccc(CSc2nc3ncccc3[nH]2)cc1`?
Platelet DG rel: 3.4; SENP6 block: 80.8*; SENP8 block-1: 11.3; SENP7 inh: 67.3*; SENP8 block-2: 63.7*; SENP1 FRET inh: -1.9; SENP8 confirm: 6.9; SENP6 conf: 77.0*; SENP7 confirm: 95.4*; Casp3 select: 42.6; SENP luc ctr: 80.8*
